Test results reported in ChEMBL document CHEMBL4138193, “Novel indole and triazole based hybrid molecules exhibit potent anti-adipogenic and antidyslipidemic activity by activating Wnt3a/β-catenin pathway” (Eur J Med Chem, 2018).
Calls of active or inactive are those of the source. No cut-off for these calls is given here.

What was measured:
[1] = tested on: 3T3-L1; assay: Cytotoxicity against mouse 3T3L1 cells at 1 to 1000 uM after 24 hrs by MTT assay; format: cell-based; conditions: 3t3-l1, 24 h
In short: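 3T3-L1 cells seeded at 1×10^4 per well and grown 24 hr, then exposed to 1–1000 µM for 24 hr. Medium was replaced with MTT medium ([…]) for 3 hr and the formazan dissolved in DMSO. Absorbance read at 570 nm; three independent experiments, mean ± SD.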

[2] = species: Mus musculus; assay: Activation of Wnt3a/beta-catenin in mouse 3T3L1 cells assessed as down-regulation of PPARgamma expression at 20 uM after 2 to 6 days in presence of FH353 by Western blot analysis; format: cell-based
[3] = tested on: Syrian golden hamster; assay: Induction of reverse cholestrol transport in high fat diet-induced dyslipidemia Syrian Golden hamster model assessed as decrease in NPCL1 mRNA expression in liver at 100 mg/kg, po administered for 1 week by qRT-PCR analysis; format: functional, organism-based; conditions: Mesocricetus auratus
[4] = species: Mus musculus; assay: Activation of Wnt3a/beta-catenin in mouse 3T3L1 cells assessed as increase in SIRT1 mRNA expression at 20 uM by qRT-PCR analysis; format: cell-based
In short: (§1)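 3T3-L1 cells differentiated with IBMX/dexamethasone/insulin media with or without 20 µM compound over the differentiation period. RNA extracted with TRIZOL, 500 ng reverse-transcribed to cDNA, then quantitative real-time PCR. Three independent experiments run in triplicate, mean ± SD, one-way ANOVA with Bonferroni posttest.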

[5] = tested on: Syrian golden hamster; assay: Induction of reverse cholestrol transport in high fat diet-induced dyslipidemia Syrian Golden hamster model assessed as decrease in CETP mRNA expression in liver at 100 mg/kg, po administered for 1 week by qRT-PCR analysis; format: functional, organism-based; conditions: Mesocricetus auratus
[6] = species: Mus musculus; assay: Activation of Wnt3a/beta-catenin in mouse 3T3L1 cells assessed as induction of TCF1 expression at 20 uM after 16 to 24 hrs by Western blot analysis; format: cell-based
[7] = tested on: Syrian golden hamster; assay: Induction of reverse cholestrol transport in high fat diet-induced dyslipidemia Syrian Golden hamster model assessed as increase in HNF1alpha mRNA expression in liver at 100 mg/kg, po administered for 1 week by qRT-PCR analysis; format: functional, organism-based; conditions: Mesocricetus auratus
[8] = tested on: 3T3-L1; assay: Upregulation of wnt3a protein expression in mouse 3T3L1 cells at 20 uM after 16 to 24 hrs by Western blot analysis; format: functional, cell-based
In short: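 3T3-L1 cells given MDI with or without 20 µM; protein harvested at 16 and 24 hr. Lysates in ice-cold buffer with protease and phosphatase inhibitors were BCA-quantified, run on 8–12% SDS-PAGE, transferred to nitrocellulose and probed overnight at 4 °C. Detection by chemiluminescence, normalized to β-actin; three independent experiments.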

[9] = species: Mus musculus; assay: Activation of Wnt3a/beta-catenin in mouse 3T3L1 cells assessed as down-regulation of CDK4 expression at 20 uM after 16 to 24 hrs in presence of FH353 by Western blot analysis; format: cell-based
In short: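 Confluent 3T3-L1 cells given differentiation media (IBMX/insulin/dexamethasone) with 20 µM compound, with or without the β-catenin/TCF inhibitor FH353 (10 µM). Proteins isolated at 16 and 24 h and Western blotted after SDS-PAGE and nitrocellulose transfer. Blocking in 5% milk/TBS-T, primary antibody overnight at 4 °C, chemiluminescent detection, β-actin control, three independent experiments.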

[10] = species: Mus musculus; assay: Activation of Wnt3a/beta-catenin in mouse 3T3L1 cells assessed as down-regulation of C/EBPalpha expression at 20 uM after 2 to 6 days in presence of FH353 by Western blot analysis; format: cell-based
[11] = tested on: Syrian golden hamster; assay: Anti-dyslipidemic activity in high fat diet-induced dyslipidemia Syrian Golden hamster model assessed as decrease in serum ALT levels at 100 mg/kg, po administered for 1 week followed by overnight fasting post last dose by clinical bio-analyzer analysis; format: functional, organism-based; conditions: Mesocricetus auratus
In short: (§2)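 Male Syrian golden hamsters (8–10 wk, 100–120 g), 4 per group, given 45% kcal HFD for 4 days, then 100 mg/kg p.o. in 0.5% NaCMC daily for one week alongside HFD. Blood taken from retro-orbital plexus after overnight fast. TG, HDL, LDL, ALT, AST measured on a clinical bio-analyzer and NEFA by kit. Mean ± SEM, one-way ANOVA with Bonferroni.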

[12] = tested on: Syrian golden hamster; assay: Induction of reverse cholestrol transport in high fat diet-induced dyslipidemia Syrian Golden hamster model assessed as reduction in hepatic lipid vacuoles hypertrophy at 100 mg/kg, po administered for 1 week by H and E staining based assay; format: functional, organism-based; conditions: Mesocricetus auratus
[13] = species: Mus musculus; assay: Activation of Wnt3a/beta-catenin in differentiated mouse 3T3L1 cells assessed as down-regulation of PPARgamma protein expression at 20 uM after 16 to 24 hrs by Western blot analysis
In short: (§3)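 3T3-L1 preadipocytes grown to confluence in high-glucose DMEM/10% FBS, then given differentiation media (0.5 mM IBMX, 5 µg/ml insulin, 250 nM dexamethasone) with or without 20 µM compound. Protein isolated at set time points, lysed with protease/phosphatase inhibitors, BCA-quantified, resolved by 8–12% SDS-PAGE, immunoblotted with ECL detection. β-actin loading control, densitometry normalized to actin, n=3.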

[14] = tested on: Syrian golden hamster; assay: Anti-dyslipidemic activity in high fat diet-induced dyslipidemia Syrian Golden hamster model assessed as reduction in serum NEFA levels at 100 mg/kg, po administered for 1 week followed by overnight fasting post last dose; format: functional, organism-based; conditions: Mesocricetus auratus; in short: as §2
[15] = species: Mus musculus; assay: Activation of Wnt3a/beta-catenin in differentiated mouse 3T3L1 cells assessed as down-regulation of C/EBPalpha protein expression at 20 uM after 16 to 24 hrs by Western blot analysis; in short: as §3
[16] = species: Mus musculus; assay: Activation of Wnt3a/beta-catenin in mouse 3T3L1 cells assessed as increase in BMP2 mRNA expression at 20 uM by qRT-PCR analysis; format: cell-based; in short: as §1
[17] = tested on: 3T3-L1; assay: Cell cycle arrest in mouse 3T3L1 cells assessed as reduction in accumulation at S phase at 10 to 20 uM after 24 hrs by propidium iodide-staining based flow cytometry; format: functional
In short: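 Confluent 3T3-L1 preadipocytes given differentiation medium (0.5 mM IBMX, 5 µg/ml insulin, 250 nM dexamethasone) with 10 or 20 µM for 16 and 24 hr. Cells trypsinized, fixed in ice-cold 70% ethanol for 2 hr, stained with propidium iodide (40 µg/ml in RNase A buffer, 30 min, room temperature). Flow cytometry gave the fractions in G1, S and G2/M; three independent experiments.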

[18] = tested on: 3T3-L1; assay: Anti-adipogenic activity in mouse 3T3L1 pre-adipocytes in differentiation media assessed as reduction in lipid accumulation at 20 uM after 20 mins in presence of beta-catenin/TCF complex inhibitor FH353 by Oil Red O absorbance method; format: functional, cell-based
In short: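 3T3-L1 cells differentiated with 20 µM compound with or without FH353 (10 µM) in differentiation media. Oil red O extracted and absorbance read at 492 nm, n=3, mean ± SD, Student t test.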

[19] = tested on: 3T3-L1; assay: Anti-adipogenic activity in mouse 3T3L1 cells assessed as reduction in lipid accumulation at 20 uM measured up to 7 days by Oil Red O staining based leica microscopy; format: functional, cell-based
In short: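 3T3-L1 or C3H10T1/2 cells given 20 µM compound in differentiation media for varied time periods, then stained with Oil red O. Imaged by microscopy at 10x, representative of three independent experiments.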

Activity [13]: Active
Activity [15]: Active
Structure (SMILES): Cc1ccc(S(=O)(=O)N(Cc2cn(Cc3cccc(F)c3F)nn2)Cc2cn(S(=O)(=O)c3ccc(C)cc3)c3ccccc23)cc1
Activity [1]: Non-Toxic
Activity [2]: inactive
Activity [3]: Active
Activity [4]: Active
Activity [5]: Active
Activity [6]: Active
Activity [7]: Active
Activity [8]: Active
Activity [9]: inactive
Activity [10]: inactive
Activity [11]: Active
Activity [12]: Active
Activity [14]: Active
Activity [16]: Active
Activity [17]: inactive
Activity [18]: inactive
Activity [19]: Active
